Test results: ChEMBL document CHEMBL1153941, “Synthesis, molecular modeling, and selective inhibitory activity against human monoamine oxidases of 3-carboxamido-7-substituted coumarins” (J Med Chem, 2009); call rule not given here
pIC50: −log10 of the molar value.

Species on record: Homo sapiens
Test: Selectivity index, ratio of IC50 for human recombinant MAOA to IC50 for human recombinant MAOB
`CC(C)NC(=O)c1cc2ccc(OCc3ccccc3)cc2oc1=O` was tested, and the Ratio IC50 was < 0.63.
For `CCOC(=O)c1ccc(NC(=O)c2cc3ccccc3oc2=O)cc1`, the Ratio IC50 was < 0.16.
`O=C(Nc1ccccc1Cc1ccccc1)c1cc2ccc(OCc3ccc(F)cc3)cc2oc1=O` was tested, and the Ratio IC50 was < 0.56.
`O=C(Cl)c1ccc(NC(=O)c2cc3ccccc3oc2=O)cc1` was tested, and the Ratio IC50 was < 0.1.

The compounds below were run against T1, Amine oxidase [flavin-containing] A (Homo sapiens, UniProt P21397) (assay: Inhibition of human recombinant MAOA expressed in BTI-TN-5B1-4 cells assessed as effect on H2O2 production from para-tyramine at 100 uM by fluorimetric method).
T1 sequence (P21397 whole entry): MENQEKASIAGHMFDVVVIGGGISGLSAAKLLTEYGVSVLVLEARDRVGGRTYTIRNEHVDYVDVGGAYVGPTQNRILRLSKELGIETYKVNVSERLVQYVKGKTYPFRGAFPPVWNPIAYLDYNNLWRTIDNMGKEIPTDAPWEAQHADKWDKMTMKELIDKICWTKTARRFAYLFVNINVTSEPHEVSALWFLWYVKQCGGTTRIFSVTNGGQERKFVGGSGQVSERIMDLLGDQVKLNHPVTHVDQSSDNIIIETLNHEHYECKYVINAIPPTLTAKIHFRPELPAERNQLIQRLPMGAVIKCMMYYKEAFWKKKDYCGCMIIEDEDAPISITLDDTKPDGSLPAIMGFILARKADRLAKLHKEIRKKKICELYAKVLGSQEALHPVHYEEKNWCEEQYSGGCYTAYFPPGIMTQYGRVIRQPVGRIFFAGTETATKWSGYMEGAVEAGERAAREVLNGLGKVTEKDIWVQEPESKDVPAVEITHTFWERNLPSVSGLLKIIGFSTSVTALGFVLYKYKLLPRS
Type: cell-based
Procedure, shortened: (§1)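 Enzyme and test drug were preincubated 15 min at 37 °C in 0.05 M sodium phosphate, pH 7.4. Final 1 mM p-tyramine, 200 µM Amplex Red and 1 U/mL HRP were then added. Resorufin fluorescence (ex 545/em 590 nm) was read over 15 min, minus enzyme-free background. Top concentration tested was 100 µM.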
In the case of `NCCNC(=O)c1cc2ccccc2oc1=O`, the IC50 was “Not Active”.
For `O=C(Nc1c(F)c(F)c(F)c(F)c1F)c1cc2ccccc2oc1=O`, the IC50 was “Not Active”.
With `CC(C)NC(=O)c1cc2ccccc2oc1=O` the IC50 was “Not Active”.
In the case of `O=C(Nc1ccc(O)cc1)c1cc2ccccc2oc1=O`, the IC50 was “Not Active”.
In the case of `COc1cccc(NC(=O)c2cc3ccccc3oc2=O)c1`, the IC50 was “Not Active”.
`O=C(NC1CCCCC1)c1cc2ccccc2oc1=O` was tested, and the IC50 was “Not Active”.
With `COc1ccc(NC(=O)c2cc3ccc(OCc4ccccc4)cc3oc2=O)cc1OC` the IC50 was “Not Active”.
For `O=C(NCc1ccccc1)c1cc2ccc(OCc3ccccc3)cc2oc1=O`, the IC50 was “Not Active”.
In the case of `CC(C)c1ccc(NC(=O)c2cc3ccc(OCc4ccc(F)cc4)cc3oc2=O)cc1`, the IC50 was “Not Active”.
In the case of `CC(C)CNC(=O)c1cc2ccccc2oc1=O`, the IC50 was “Not Active”.
With `O=C(Nc1cccc(C(F)(F)F)c1)c1cc2ccccc2oc1=O` the IC50 was “Not Active”.
In the case of `CN(C(=O)c1cc2ccccc2oc1=O)c1ccccc1`, the IC50 was “Not Active”.
`O=C(NCCc1ccccc1)c1cc2ccccc2oc1=O` was tested, and the IC50 was “Not Active”.
With `CN(Cc1ccccc1)C(=O)c1cc2ccccc2oc1=O` the IC50 was “Not Active”.
For `CN(C(=O)c1cc2ccc(OCc3ccccc3)cc2oc1=O)c1ccccc1`, the IC50 was “Not Active”.
For `O=C(NCc1ccccc1)c1cc2ccccc2oc1=O`, the IC50 was “Not Active”.
For `C#CCNC(=O)c1cc2ccccc2oc1=O`, the IC50 was “Not Active”.
With `O=C(NC1CCCCC1)c1cc2ccc(OCc3ccccc3)cc2oc1=O` the IC50 was “Not Active”.
In the case of `O=C(Nc1cccc(F)c1)c1cc2ccccc2oc1=O`, the IC50 was “Not Active”.
For `O=C(Nc1ccccc1Cc1ccccc1)c1cc2ccccc2oc1=O`, the IC50 was “Not Active”.
`O=C(c1cc2ccccc2oc1=O)N(c1ccccc1)c1ccccc1` was tested, and the IC50 was “Not Active”.
For `Cc1cccc(Cl)c1NC(=O)c1cc2ccccc2oc1=O`, the IC50 was “Not Active”.
With `COc1ccc(NC(=O)c2cc3ccccc3oc2=O)cc1` the IC50 was “Not Active”.

These compounds were tested against T2, Amine oxidase [flavin-containing] B (Homo sapiens, UniProt P27338) (assay: Inhibition of human recombinant MAOB expressed in BTI-TN-5B1-4 cells assessed as effect on H2O2 production from para-tyramine at 100 uM by fluorimetric method).
T2 sequence (P27338 whole entry): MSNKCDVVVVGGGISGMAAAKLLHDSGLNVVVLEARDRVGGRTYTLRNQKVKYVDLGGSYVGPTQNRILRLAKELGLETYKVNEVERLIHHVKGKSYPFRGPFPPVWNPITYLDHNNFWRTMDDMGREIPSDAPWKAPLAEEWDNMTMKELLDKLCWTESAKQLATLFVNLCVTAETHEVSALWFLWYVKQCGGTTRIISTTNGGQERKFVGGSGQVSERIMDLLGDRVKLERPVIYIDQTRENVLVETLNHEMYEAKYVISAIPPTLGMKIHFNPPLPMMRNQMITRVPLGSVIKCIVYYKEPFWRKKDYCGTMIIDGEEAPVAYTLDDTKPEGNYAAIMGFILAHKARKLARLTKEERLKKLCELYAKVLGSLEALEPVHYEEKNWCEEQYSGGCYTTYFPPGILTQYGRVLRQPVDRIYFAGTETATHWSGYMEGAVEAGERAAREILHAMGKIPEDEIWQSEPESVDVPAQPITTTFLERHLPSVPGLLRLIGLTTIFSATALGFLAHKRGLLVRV
Type: cell-based
Procedure, shortened: as §1
With `CC(C)NC(=O)c1cc2ccc(OCc3ccccc3)cc2oc1=O` the IC50 was “Not Active”.
With `CC(C)c1ccc(NC(=O)c2cc3ccc(OCc4ccc(F)cc4)cc3oc2=O)cc1` the IC50 was “Not Active”.
For `CCOC(=O)c1ccc(NC(=O)c2cc3ccccc3oc2=O)cc1`, the IC50 was “Not Active”.
In the case of `O=C(NCCc1ccccc1)c1cc2ccccc2oc1=O`, the IC50 was “Not Active”.
In the case of `CN(Cc1ccccc1)C(=O)c1cc2ccccc2oc1=O`, the IC50 was “Not Active”.
`O=C(Nc1ccccc1Cc1ccccc1)c1cc2ccc(OCc3ccc(F)cc3)cc2oc1=O` was tested, and the IC50 was “Not Active”.
`C#CCNC(=O)c1cc2ccccc2oc1=O` was tested, and the IC50 was “Not Active”.
`O=C(c1cc2ccccc2oc1=O)N(c1ccccc1)c1ccccc1` was tested, and the IC50 was “Not Active”.
`O=C(Cl)c1ccc(NC(=O)c2cc3ccccc3oc2=O)cc1` was tested, and the IC50 was “Not Active”.

The compounds below were run against T1, Amine oxidase [flavin-containing] A (assay: Inhibition of human recombinant MAOA expressed in BTI-TN-5B1-4 cells assessed as effect on H2O2 production from para-tyramine by fluorimetric method).
Type: cell-based
`COc1cc(NC(=O)c2cc3ccc(OCc4ccc(F)cc4)cc3oc2=O)cc(OC)c1` gave a pIC50 of 4.28.
`O=C(NNc1ccccc1)c1cc2ccc(OCc3ccccc3)cc2oc1=O` gave a pIC50 of 4.38.
In the case of `Cc1ccc(NC(=O)c2cc3ccccc3oc2=O)cc1`, the pIC50 was 4.71.
`COc1ccc(NC(=O)c2cc3ccccc3oc2=O)cc1OC` gave a pIC50 of 5.02.
For `Cc1ccc(NC(=O)c2cc3ccccc3oc2=O)cc1C`, the pIC50 was 4.73.
`CSc1ccc(NC(=O)c2cc3ccccc3oc2=O)cc1` gave a pIC50 of 4.83.
`COc1ccc(NC(=O)c2cc3ccc(OCc4ccc(F)cc4)cc3oc2=O)cc1OC` gave a pIC50 of 4.31.
`Cc1cccc(NC(=O)c2cc3ccccc3oc2=O)c1C` showed a pIC50 of 4.69.
For `Cc1cccc(Cl)c1NC(=O)c1cc2ccc(OCc3ccc(F)cc3)cc2oc1=O`, the pIC50 was 4.23.
For `COc1cc(NC(=O)c2cc3ccccc3oc2=O)cc(OC)c1`, the pIC50 was 4.21.
In the case of `O=C(Nc1ccc(F)cc1)c1cc2ccccc2oc1=O`, the pIC50 was 4.88.
For `N#Cc1c(F)c(F)c(NC(=O)c2cc3ccc(OCc4ccccc4)cc3oc2=O)c(F)c1F`, the pIC50 was 4.21.
`CC(C)CNC(=O)c1cc2ccc(OCc3ccccc3)cc2oc1=O` was tested, and the pIC50 was 4.23.
Compound `O=C(Nc1c(F)c(F)nc(F)c1F)c1cc2ccccc2oc1=O` has a pIC50 of 4.94.
With `CC(C)c1ccc(NC(=O)c2cc3ccc(OCc4ccccc4)cc3oc2=O)cc1` the pIC50 was 4.22.
Work on `CC(C)NC(=O)c1cc2ccc(OCc3ccccc3)cc2oc1=O` yielded a pIC50 of 4.20.
Compound `O=C(Nc1c(F)cccc1F)c1cc2ccccc2oc1=O` has a pIC50 of 4.89.
`CCOC(=O)c1ccc(NC(=O)c2cc3ccccc3oc2=O)cc1` gave a pIC50 of 4.80.
In the case of `COc1cc(NC(=O)c2cc3ccc(OCc4ccccc4)cc3oc2=O)cc(OC)c1`, the pIC50 was 4.28.
For `N#Cc1c(F)c(F)c(NC(=O)c2cc3ccccc3oc2=O)c(F)c1F`, the pIC50 was 4.79.
`Cc1ccc(NC(=O)c2cc3ccccc3oc2=O)c(C)c1` was tested, and the pIC50 was 4.91.
For `CCc1ccc(NC(=O)c2cc3ccccc3oc2=O)cc1`, the pIC50 was 4.80.
For `O=C(O)c1ccc(NC(=O)c2cc3ccccc3oc2=O)cc1`, the pIC50 was 5.00.
`Cc1cc(C)cc(NC(=O)c2cc3ccccc3oc2=O)c1` was tested, and the pIC50 was 4.76.
For `O=C(Nc1ccccc1Cc1ccccc1)c1cc2ccc(OCc3ccc(F)cc3)cc2oc1=O`, the pIC50 was 4.25.
Compound `Cc1cccc(C)c1NC(=O)c1cc2ccccc2oc1=O` has a pIC50 of 5.01.
With `CC(C)c1ccc(NC(=O)c2cc3ccccc3oc2=O)cc1` the pIC50 was 4.82.
In the case of `O=C(Nc1ccccc1Cc1ccccc1)c1cc2ccc(OCc3ccccc3)cc2oc1=O`, the pIC50 was 4.28.
Compound `O=C(Cl)c1ccc(NC(=O)c2cc3ccccc3oc2=O)cc1` has a pIC50 of 5.01.
`Cc1ccc(C)c(NC(=O)c2cc3ccccc3oc2=O)c1` was tested, and the pIC50 was 4.80.
Work on `N#Cc1c(F)c(F)c(NC(=O)c2cc3ccc(OCc4ccc(F)cc4)cc3oc2=O)c(F)c1F` yielded a pIC50 of 4.23.
Compound `Cc1cccc(NC(=O)c2cc3ccccc3oc2=O)c1` has a pIC50 of 4.84.
Compound `O=C(Nc1ccccc1)c1cc2ccccc2oc1=O` has a pIC50 of 4.88.
`Cc1cccc(Cl)c1NC(=O)c1cc2ccc(OCc3ccccc3)cc2oc1=O` was tested, and the pIC50 was 4.30.
Compound `CS(=O)(=O)c1ccc(NC(=O)c2cc3ccccc3oc2=O)cc1` has a pIC50 of 5.03.
For `COc1ccc(NC(=O)c2cc3ccc(OCc4ccccc4)c(C)c3oc2=O)cc1OC`, the pIC50 was 4.31.

These compounds were tested against T2, Amine oxidase [flavin-containing] B (assay: Inhibition of human recombinant MAOB expressed in BTI-TN-5B1-4 cells assessed as effect on H2O2 production from para-tyramine at 1 mM by fluorimetric method).
Type: cell-based
Procedure, shortened: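 Drugs preincubated with enzyme 15 min, 37 °C, 0.05 M sodium phosphate pH 7.4. Amplex Red 200 µM, HRP 1 U/mL, p-tyramine 1 mM (final) added. Resorufin fluorescence (ex 545/em 590 nm) read over 15 min at 37 °C, enzyme-free background subtracted.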
For `O=C(NCCN1CCOCC1)c1ccc(Cl)cc1` [MOCLOBEMIDE], the IC50 was “Not Active”.
